In ChEMBL document CHEMBL2040807, “Facile synthesis, cytotoxic and antimicrobial activity studies of a new group of 6-aryl-3-[4-(methylsulfonyl)benzyl]-7H-[1,2,4]triazolo[3,4-b][1,3,4]thiadiazines” (Eur J Med Chem, 2012):
≈ marks a conversion by molar mass, not a printed value. Calls of active or inactive are those of the source. No cut-off for these calls is given here.

Experiments:
HT-29 [1] = test: Cytotoxicity against human HT-29 cells after 48 hrs by MTT assay; format: functional, cell-based; conditions: HT-29, 48 h
How it was run: (§1)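 Cells seeded at 1 x 10^4 per well (viability by Trypan blue exclusion) and treated in triplicate at 100, 50, 25 and […], 48 h at 37 °C, 5% CO2. Medium was then replaced with serum-free DMEM plus MTT for 3 h. Formazan was dissolved in DMSO for 15 min at 37 °C and read at 570 nm. % cell death was taken relative to vehicle (DMSO) control, and IC50 derived from it.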

Staphylococcus aureus = test: Antibacterial activity against Staphylococcus aureus after 16 hrs by broth dilution method; format: functional
How it was run: (§2)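 Compound stocks at 1 mg/mL in DMF, serially twofold diluted in trypticase soya broth tubes. Organisms were grown 6 h at 37 °C in trypticase soya broth, adjusted to McFarland […] (10^8 cfu/mL) in PBS, then diluted 10^3-fold in broth to 10^5 cfu/mL; 1 mL of this inoculum was added per tube. Tubes were incubated 16 h at 37 °C, with inoculum and broth controls. MIC was read as the lowest concentration with no visible growth.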

RAW264.7 [2] = test: Cytotoxicity against mouse RAW264.7 cells assessed as cell death at 12.5 uM after 48 hrs by MTT assay; format: functional; conditions: pooled result: one value given for 2 cell lines, strains, targets or settings
How it was run: (§3)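 Both cell lines were seeded at 1×10⁴ cells per well, with viability checked first by trypan blue exclusion. Compounds were tested in triplicate for 48 h at 37 °C in 5% CO₂. Medium was then replaced with serum-free DMEM, MTT was added, and plates were held 3 h at 37 °C. Formazan was dissolved in DMSO for 15 min and read at 570 nm. % cell death = (A_DMSO − A_sample)/A_DMSO × 100.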

Pseudomonas aeruginosa = test: Antibacterial activity against Pseudomonas aeruginosa after 16 hrs by broth dilution method; format: functional; how it was run: as §2
RAW264.7 [3] = test: Cytotoxicity against mouse RAW264.7 cells assessed as cell death at 50 uM after 48 hrs by MTT assay; format: functional; conditions: pooled result: one value given for 2 cell lines, strains, targets or settings; how it was run: as §3
RAW264.7 [4] = test: Cytotoxicity against mouse RAW264.7 cells assessed as cell death at 25 uM after 48 hrs by MTT assay; format: functional; conditions: pooled result: one value given for 2 cell lines, strains, targets or settings; how it was run: as §3
Bacillus cereus = test: Antibacterial activity against Bacillus cereus after 16 hrs by broth dilution method; format: functional; how it was run: as §2
RAW264.7 [5] = test: Cytotoxicity against mouse RAW264.7 cells after 48 hrs by MTT assay; format: functional, cell-based; conditions: RAW264.7, 48 h; how it was run: as §1
RAW264.7 [6] = test: Cytotoxicity against mouse RAW264.7 cells assessed as cell death at 100 uM after 48 hrs by MTT assay; format: functional; conditions: pooled result: one value given for 2 cell lines, strains, targets or settings; how it was run: as §3
Escherichia coli = test: Antibacterial activity against Escherichia coli after 16 hrs by broth dilution method; format: functional; how it was run: as §2
Candida albicans = test: Antifungal activity against Candida albicans after 16 hrs by broth dilution method; format: functional; how it was run: as §2
HT-29 [7] = test: Cytotoxicity against human HT-29 cells assessed as cell death at 12.5 uM after 48 hrs by MTT assay; format: functional; conditions: pooled result: one value given for 2 cell lines, strains, targets or settings; how it was run: as §3
HT-29 [8] = test: Cytotoxicity against human HT-29 cells assessed as cell death at 2.5 uM after 48 hrs by MTT assay; format: functional
RAW264.7 [9] = test: Cytotoxicity against mouse RAW264.7 cells assessed as cell death at 2.5 uM after 48 hrs by MTT assay; format: functional
HT-29 [10] = test: Cytotoxicity against human HT-29 cells assessed as cell death at 25 uM after 48 hrs by MTT assay; format: functional; conditions: pooled result: one value given for 2 cell lines, strains, targets or settings; how it was run: as §3

| Compound | IC50 (HT-29 [1]) [µM] | MIC (Staphylococcus aureus) [µg/mL] | Activity (RAW264.7 [2]) | MIC (Pseudomonas aeruginosa) [µg/mL] | Activity (RAW264.7 [3]) [%] | Activity (RAW264.7 [4]) | MIC (Bacillus cereus) [µg/mL] | IC50 (RAW264.7 [5]) [µM] | Activity (RAW264.7 [6]) [%] | MIC (Escherichia coli) [µg/mL] | MIC (Candida albicans) [µg/mL] | Activity (HT-29 [7]) | Activity (HT-29 [8]) [%] | Activity (RAW264.7 [9]) [%] | Activity (HT-29 [10]) |
| --- | --- | --- | --- | --- | --- | --- | --- | --- | --- | --- | --- | --- | --- | --- | --- |
| CS(=O)(=O)c1ccc(Cc2nnc3n2N=C(c2ccccc2)CS3)cc1 | 25 | 6.25 (≈ 16.3 µM) | 41.97% | 6.25 (≈ 16.3 µM) | 46.73 | 50.95% | 6.25 (≈ 16.3 µM) | 25 | 55.51 | 6.25 (≈ 16.3 µM) | 25 (≈ 65 µM) |  |  |  |  |
| CC1(C)S[C@@H]2[C@H](NC(=O)Cc3ccccc3)C(=O)N2[C@H]1C(=O)O [PENICILLIN G] |  | 0.12 (≈ 0.359 µM) |  | 0.12 (≈ 0.359 µM) |  |  | 0.12 (≈ 0.359 µM) |  |  | 0.12 (≈ 0.359 µM) |  |  |  |  |  |
| CS(=O)(=O)c1ccc(Cc2nnc3n2N=C(c2cc4ccccc4c(=O)o2)CS3)cc1 | > 100 | 6.25 (≈ 13.8 µM) | 22.43% | 6.25 (≈ 13.8 µM) | 14.86 | 25.58% | 6.25 (≈ 13.8 µM) | > 100 | 10.63 | 6.25 (≈ 13.8 µM) | 3.12 (≈ 6.91 µM) |  |  |  |  |
| OC(Cn1cncn1)(Cn1cncn1)c1ccc(F)cc1F [FLUCONAZOLE] |  |  |  |  |  |  |  |  |  |  | 0.8 (≈ 2.61 µM) |  |  |  |  |
| CS(=O)(=O)c1ccc(Cc2nnc3n2N=C(c2ccc(-c4ccccc4)cc2)CS3)cc1 | 12.5 | 6.25 (≈ 13.6 µM) | 58.2% | 6.25 (≈ 13.6 µM) | 67.93 | 60.19% | 6.25 (≈ 13.6 µM) | 12.5 | 74.77 | 6.25 (≈ 13.6 µM) | 6.25 (≈ 13.6 µM) |  |  |  |  |
| Cc1ccc(C2=Nn3c(Cc4ccc(S(C)(=O)=O)cc4)nnc3SC2)cc1 | > 100 | 12.5 (≈ 31.4 µM) | inactive | 12.5 (≈ 31.4 µM) | 37.91 | 1.26% | 12.5 (≈ 31.4 µM) | > 100 | 38.53 | 12.5 (≈ 31.4 µM) | 1.56 (≈ 3.92 µM) | inactive |  |  |  |
| CS(=O)(=O)c1ccc(Cc2nnc3n2N=C(c2cc(Cl)sc2S(N)(=O)=O)CS3)cc1 | > 100 | 12.5 (≈ 24.8 µM) | 22.8% | 6.25 (≈ 12.4 µM) | 27.46 | 18.66% | 12.5 (≈ 24.8 µM) | > 100 | 35.22 | 6.25 (≈ 12.4 µM) | 6.25 (≈ 12.4 µM) |  |  |  |  |
| COc1cccc2c1C(=O)c1c(O)c3c(c(O)c1C2=O)C[C@@](O)(C(=O)CO)C[C@@H]3O[C@H]1C[C@H](N)[C@H](O)[C@H](C)O1 [DOXORUBICIN] |  |  |  |  |  |  |  |  |  |  |  |  | 78.2 | 78.2 |  |
| CS(=O)(=O)c1ccc(Cc2nnc3n2N=C(c2ccc(Cl)cc2Cl)CS3)cc1 | > 100 | 12.5 (≈ 27.6 µM) | 27.99% | 6.25 (≈ 13.8 µM) | 27.33 | 24.19% | 6.25 (≈ 13.8 µM) | > 100 | 30.99 | 3.12 (≈ 6.89 µM) | 6.25 (≈ 13.8 µM) |  |  |  |  |
| CS(=O)(=O)c1ccc(Cc2nnc3n2N=C(c2ccc(O)c(C(N)=O)c2)CS3)cc1 | > 100 | 12.5 (≈ 28.2 µM) | 24.81% | 6.25 (≈ 14.1 µM) | 33.06 | 24.66% | 3.12 (≈ 7.05 µM) | > 100 | 37.08 | 6.25 (≈ 14.1 µM) | 3.12 (≈ 7.05 µM) |  |  |  |  |
| CS(=O)(=O)c1ccc(Cc2nnc3n2N=C(c2cc(Cl)sc2Cl)CS3)cc1 | > 100 | 6.25 (≈ 13.6 µM) | inactive | 6.25 (≈ 13.6 µM) | 25.54 | inactive | 6.25 (≈ 13.6 µM) | > 100 | 47.27 | 6.25 (≈ 13.6 µM) | 3.12 (≈ 6.8 µM) | inactive |  |  | inactive |
| CS(=O)(=O)c1ccc(Cc2nnc3n2N=C(c2cc(Cl)cc4c2-c2ccc(Cl)cc2C4)CS3)cc1 | 100 | 12.5 (≈ 23.1 µM) | 41.05% | 3.12 (≈ 5.77 µM) | 43.12 | 44.8% | 6.25 (≈ 11.5 µM) | 100 | 50.33 | 6.25 (≈ 11.5 µM) | 6.25 (≈ 11.5 µM) |  |  |  |  |
